According to ChEMBL document CHEMBL3259707, “Design and synthesis of human ABCB1 (P-glycoprotein) inhibitors by peptide coupling of diverse chemical scaffolds on carboxyl and amino termini of (S)-valine-derived thiazole amino acid” (J Med Chem, 2014):
pIC50: −log10 of the molar value.

How the values were obtained:
[1] = target: T1, ATP-dependent translocase ABCB1 (Homo sapiens, UniProt P08183); assay: Inhibition of human P-gp
[2] = target: T1, ATP-dependent translocase ABCB1; assay: Inhibition of human wild type P-gp expressed in BacMam virus infected human HeLa cells assessed as calcein-AM accumulation after 10 mins by flow cytometry; format: cell-based; conditions: for inhibition (INH): human, 10 min
Procedure, shortened: (§1)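 HeLa cells transduced with BacMam WT-P-gp (10–15 particles/cell); 10 mM butyric acid added after 3–4 h, grown overnight at 37 °C. Trypsinized cells exposed to compound, then 0.5 μM calcein-AM for 10 min at 37 °C in the dark. […] Two independent experiments in triplicate, ± SD.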

[3] = Retention time of the compound by HPLC analysis; format: physicochemical
Procedure, shortened: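 Reverse-phase C18 HPLC, isocratic acetonitrile/water 60:40, 1.0 mL/min, UV 254 nm; purity from major-peak area.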

[4] = target: T1, ATP-dependent translocase ABCB1; assay: Inhibition of human wild type P-gp expressed in BacMam virus infected human HeLa cells assessed as calcein-AM accumulation at 10 uM after 10 mins by flow cytometry; format: cell-based; procedure, shortened: as §1
[5] = Retardation factor of the compound using EtOAc-n-hexane at ratio of 1:1 by thin layer chromatography; format: physicochemical
[6] = Retardation factor of the compound using EtOAc-n-hexane at ratio of 3:2 by thin layer chromatography; format: physicochemical
[7] = Cytotoxicity against human HEK293 cells overexpressing human ABCB1 assessed as cell survival at 3 uM by MTT assay; format: ADME, cell-based; conditions: HEK293 cells that overexpress human ABCB1, read-out: Activity
Procedure, shortened: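 HEK293 cells stably transfected with human ABCB1 cDNA, kept in DMEM with G418 (2 mg/mL) and drug-free for over 2 weeks. Cells seeded at 5000–6000/well, attached 24 h at 37 °C, 5% CO2, then exposed 72 h to modulator. MTT (4 mg/mL) added for 4 h, formazan dissolved in DMSO, absorbance read at 570 nm. Four independent experiments, each in triplicate.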

[8] = target: T1, ATP-dependent translocase ABCB1; assay: Displacement of […] from ABCB1 (unknown origin) expressed in High Five insect cell membrane preincubated for 10 mins by autoradiography
Procedure, shortened: (§2)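 Compound 0–20 μM, 10 min at 37 °C. Then [125I]-IAAP (2200 Ci/mmol; 4–6 nM) added for 5 min under minimal light. UV 365 nm for 10 min, labeling read by autoradiography. Two independent experiments; curve fitted by one-phase decay.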

[9] = Cytotoxicity against human SW620 cells assessed as cell survival at 3 uM by MTT assay; format: cell-based, SW-620; conditions: read-out: Activity
Procedure, shortened: (§3)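 MTT survival. Cells seeded 5000–6000/well, attached 24 h at 37 °C, 5% CO2; test agent for 72 h; MTT 4 mg/mL stock added, 4 h at 37 °C; formazan dissolved in DMSO, A570 read. Four independent experiments, each in triplicate. SW620/Ad300 is the doxorubicin-selected P-gp subline of SW620; HEK293 grown in DMEM with G418 (2 mg/mL). All cells kept drug-free >2 weeks before assay.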

[10] = Cytotoxicity against human SW620/Ad300 cells overexpressing ABCB1 assessed as cell survival at 3 uM by MTT assay; format: ADME, cell-based, SW-620; conditions: SW620/Ad300 cells that overexpress ABCB1, read-out: Activity; procedure, shortened: as §3
[11] = Cytotoxicity against human HEK293 cells assessed as cell survival at 3 uM by MTT assay; format: cell-based; conditions: read-out: Activity; procedure, shortened: as §3
[12] = target: T1, ATP-dependent translocase ABCB1; assay: Displacement of […] from ABCB1 (unknown origin) expressed in High Five insect cell membrane at >5 uM preincubated for 10 mins by autoradiography; conditions: human; procedure, shortened: as §2
[13] = Inhibition of mouse P-gp

T1 sequence (P08183 whole entry): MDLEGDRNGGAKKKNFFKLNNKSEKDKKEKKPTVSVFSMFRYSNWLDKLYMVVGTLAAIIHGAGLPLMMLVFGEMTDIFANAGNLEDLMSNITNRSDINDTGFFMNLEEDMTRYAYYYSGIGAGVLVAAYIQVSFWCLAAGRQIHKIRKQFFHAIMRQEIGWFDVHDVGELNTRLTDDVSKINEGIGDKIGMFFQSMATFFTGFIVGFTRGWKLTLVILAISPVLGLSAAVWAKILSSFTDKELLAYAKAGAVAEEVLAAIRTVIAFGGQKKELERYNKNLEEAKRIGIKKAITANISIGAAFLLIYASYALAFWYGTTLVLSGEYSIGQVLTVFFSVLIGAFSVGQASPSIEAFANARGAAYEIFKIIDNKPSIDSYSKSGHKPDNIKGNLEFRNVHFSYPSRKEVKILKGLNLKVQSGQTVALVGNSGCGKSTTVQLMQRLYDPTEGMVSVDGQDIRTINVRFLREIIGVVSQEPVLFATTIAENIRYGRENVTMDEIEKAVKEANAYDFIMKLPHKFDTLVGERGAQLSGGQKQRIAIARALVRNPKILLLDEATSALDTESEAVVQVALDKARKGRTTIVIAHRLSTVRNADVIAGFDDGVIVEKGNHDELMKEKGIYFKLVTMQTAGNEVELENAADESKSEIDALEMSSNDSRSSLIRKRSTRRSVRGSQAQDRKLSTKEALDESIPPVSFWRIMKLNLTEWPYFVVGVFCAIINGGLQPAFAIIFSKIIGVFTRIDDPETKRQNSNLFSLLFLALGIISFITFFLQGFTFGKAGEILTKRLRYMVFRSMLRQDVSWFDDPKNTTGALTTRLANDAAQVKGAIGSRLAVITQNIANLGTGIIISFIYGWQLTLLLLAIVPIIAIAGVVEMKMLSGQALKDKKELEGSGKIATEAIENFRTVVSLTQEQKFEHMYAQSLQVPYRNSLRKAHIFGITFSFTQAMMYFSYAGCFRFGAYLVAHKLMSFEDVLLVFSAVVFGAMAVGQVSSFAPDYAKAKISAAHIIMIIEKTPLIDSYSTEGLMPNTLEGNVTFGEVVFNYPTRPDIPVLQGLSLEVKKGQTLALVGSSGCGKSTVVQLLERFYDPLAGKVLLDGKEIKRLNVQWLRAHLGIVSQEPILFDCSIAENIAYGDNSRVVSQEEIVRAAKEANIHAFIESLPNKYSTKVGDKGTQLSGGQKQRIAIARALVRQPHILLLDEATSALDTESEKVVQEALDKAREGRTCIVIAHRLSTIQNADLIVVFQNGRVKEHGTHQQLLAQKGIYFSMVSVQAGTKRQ

Retention_time [3] [min]	inhibition (INH) [4] [%]	Rf [5]	Rf [6]	SMILES	also measured
				CCOC(=O)c1csc([C@@H](NC(=O)c2csc([C@@H](NC(=O)c3csc([C@@H](NC(=O)OC(C)(C)C)C(C)C)n3)C(C)C)n2)C(C)C)n1	pIC50 [1]: 5.82
				COc1ccc(C(C)NC(=O)c2csc([C@@H](NC(=O)c3csc([C@@H](NC(=O)OC(C)(C)C)C(C)C)n3)C(C)C)n2)cc1 (stereo not given in full)	pIC50 [2]: 5.70
				COc1ccc(CNC(=O)c2csc([C@@H](NC(=O)c3csc([C@@H](NC(=O)OC(C)(C)C)C(C)C)n3)C(C)C)n2)c(OC)c1	pIC50 ([2]; hela): 5.70
4.7	15	0.2		COc1cc2c(cc1OC)C(=O)C(CC1CCN(C(=O)c3csc([C@@H](NC(=O)OC(C)(C)C)C(C)C)n3)CC1)C2 (stereo not given in full)	
3.3	2	0.4		CCOC(=O)c1csc([C@@H](NC(=O)c2cnc3ccccc3c2)C(C)C)n1	
3.4	11	0.5		CCOC(=O)c1csc([C@@H](NC(=O)/C=C/c2ccc(OC)c(OC)c2)C(C)C)n1	
3.7	10	0.6		CCOC(=O)c1csc([C@@H](NC(=O)c2cc(OC)c(OC)c(OC)c2)C(C)C)n1	
7.6		0.55		COc1ccc(NC(=O)c2csc([C@@H](NC(=O)c3csc([C@@H](NC(=O)OC(C)(C)C)C(C)C)n3)C(C)C)n2)c(OC)c1	pIC50 [2]: 5.60; inhibition (INH) ([2]; hela): Dose-dependent effect
8		0.45		COc1cc(NC(=O)c2csc([C@@H](NC(=O)c3csc([C@@H](NC(=O)OC(C)(C)C)C(C)C)n3)C(C)C)n2)cc(OC)c1OC	pIC50 [2]: 5.19; inhibition (INH) ([2]; hela): Dose-dependent effect
3.5		0.4		CCOC(=O)c1csc([C@@H](NC(=O)c2csc([C@@H](NC(=O)c3ccc(OC)c(OC)c3)C(C)C)n2)C(C)C)n1	pIC50 [2]: 4.80; inhibition (INH) ([2]; hela): Dose-dependent effect
3.6	55	0.4		CCOC(=O)c1csc([C@@H](NC(=O)c2csc([C@@H](NC(=O)c3cc(OC)c(OC)c(OC)c3)C(C)C)n2)C(C)C)n1	
3.9	24	0.45		COc1ccc([C@@H](C)NC(=O)c2csc([C@@H](NC(=O)c3cc(OC)c(OC)c(OC)c3)C(C)C)n2)cc1	
4.3	37	0.55		COc1cc(NC(=O)c2csc([C@@H](NC(=O)c3cc(OC)c(OC)c(OC)c3)C(C)C)n2)cc(OC)c1	
3.3	58	0.4		COc1cc(NC(=O)c2csc([C@@H](NC(=O)c3cc(OC)c(OC)c(OC)c3)C(C)C)n2)cc(OC)c1OC	
2.7	4	0.3		COc1cc(CNC(=O)c2csc([C@@H](NC(=O)c3cc(OC)c(OC)c(OC)c3)C(C)C)n2)cc(OC)c1OC	
3.1	20		0.35	COc1cc(C(=O)N[C@H](c2nc(C(=O)NCc3ccc4c(c3)OCO4)cs2)C(C)C)cc(OC)c1OC	
3.5	40		0.5	COc1cc(C(=O)N[C@H](c2nc(C(=O)Nc3ccc4c(c3)OCO4)cs2)C(C)C)cc(OC)c1OC	
2.8	16		0.3	COc1cc2c(cc1OC)CN(C(=O)c1csc([C@@H](NC(=O)c3cc(OC)c(OC)c(OC)c3)C(C)C)n1)CC2	
4.1	47		0.5	COc1cc(C(=O)N[C@H](c2nc(C(=O)NC3Cc4ccccc4C3)cs2)C(C)C)cc(OC)c1OC	
2.2	5		0.2	COc1cc(C(=O)N[C@H](c2nc(C(=O)NCCc3ccccn3)cs2)C(C)C)cc(OC)c1OC	
6.3	23		0.5	COc1cc(C(=O)N[C@H](c2nc(C(=O)NCc3ccc(-c4ccccc4)cc3)cs2)C(C)C)cc(OC)c1OC	
6.8	18		0.5	COc1cc(C(=O)N[C@H](c2nc(C(=O)Nc3ccc(C(=O)c4ccccc4)cc3)cs2)C(C)C)cc(OC)c1OC	
9.5	54		0.4	COc1cc(C(=O)N[C@H](c2nc(C(=O)Nc3ccccc3C(=O)c3ccc(F)cc3)cs2)C(C)C)cc(OC)c1OC	
				CC(C)[C@@H]1NC(=O)c2csc(n2)[C@H](C(C)C)NC(=O)c2csc(n2)[C@H](C(C)C)NC(=O)c2csc1n2	viability at 3 µM [7]: > 85%; inhibition (INH) [8]: Dose-dependent effect; viability at 3 µM [9]: > 85%; viability at 3 µM [10]: > 85%; viability at 3 µM [11]: > 85%; pIC50 [1]: 5.82; inhibition (INH) [12]: 90%; pIC50 [13]: 5.57
				CC(C)[C@H]1NC(=O)c2csc(n2)[C@@H](C(C)C)NC(=O)c2csc(n2)[C@@H](C(C)C)NC(=O)c2csc1n2	pIC50 [13]: 5.08
